Source: ChEMBL document CHEMBL3232803, “Optimization of potency and pharmacokinetic properties of tetrahydroisoquinoline transient receptor potential melastatin 8 (TRPM8) antagonists” (J Med Chem, 2014)

Legend:
Format in all cases: ADME, organism-based
[1] = Oral bioavailability in Sprague-Dawley rat; conditions: in vivo
How it was run: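 Male Sprague−Dawley rats, n = 3 per group. Iv arm: fed animals, 2 mg/kg in DMSO. Oral arm: fasted animals, 5 or 10 mg/kg by gavage as a suspension in 5% Tween 80/Oraplus. Plasma sampled to 16 h, measured by LC-MS/MS, analysed noncompartmentally.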

[2] = Cmax in Sprague-Dawley rat at 5 mg/kg, po by LC-MS/MS analysis; set-up: dose 5 mg/kg, route oral; conditions: in vivo
How it was run: (§1)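 Fasted male Sprague−Dawley rats (n = 3) given oral gavage as a suspension in 5% Tween 80/Oraplus. Blood sampled up to 16 h post dose, plasma prepared by centrifugation and assayed by LC-MS/MS. Total plasma concentration-time data analysed by noncompartmental methods.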

[3] = Volume of distribution at steady state in Sprague-Dawley rat at 2 mg/kg, iv by LC-MS/MS analysis; set-up: dose 2 mg/kg, route intravenous; conditions: in vivo, read-out: Vdss
How it was run: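 Fed male Sprague−Dawley rats (n = 3) dosed iv at 2 mg/kg in DMSO. Plasma sampled up to 16 h, quantified by LC-MS/MS. Noncompartmental analysis of total plasma concentration-time data.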

[4] = AUC (0 to infinity) in Sprague-Dawley rat at 5 mg/kg, po by LC-MS/MS analysis; set-up: time infinity, dose 5 mg/kg, route oral; conditions: plasma; how it was run: as §1
[5] = Oral bioavailability in Sprague-Dawley rat at 5 mg/kg by LC-MS/MS analysis; conditions: in vivo; how it was run: as §1
[6] = Tmax in Sprague-Dawley rat at 5 mg/kg, po by LC-MS/MS analysis; set-up: dose 5 mg/kg, route oral; conditions: in vivo; how it was run: as §1
[7] = Plasma concentration in unilateral cartoid artery cannulated Sprague-Dawley rat model at 3 mg/kg, po after […]; set-up: dose 3 mg/kg, route oral

bioavailability [1] | Cmax [2] | Vd [3] | AUC(0-inf) [4] | bioavailability [5] | Tmax [6] | concentration at […] [7] | SMILES
70% |  |  |  |  |  |  | N#Cc1ccc(NC(=O)N2CCc3cccnc3[C@H]2c2ccc(C(F)(F)F)cc2)cc1
 | 1580 nM | 2.7 L/kg | 12 µM·h |  |  |  | C[C@H](NC(=O)N1CCc2cccnc2[C@H]1c1ccc(C(F)(F)F)cc1)C(F)(F)F
 | 1670 nM | 3 L/kg | 12.1 µM·h | 67% |  |  | C[C@H](NC(=O)N1CCc2ccccc2[C@H]1c1ccc(C(F)(F)F)c(F)c1)C(F)(F)F
 | 3860 nM | 1.7 L/kg | 71.9 µM·h | 51% | 5.3 h | 1270 nM | C[C@H](NC(=O)N1CCc2cccnc2[C@H]1c1ccc(C(F)(F)F)c(F)c1)C(F)(F)F
